{"data": "Assay results gathered from unrelated publications", "target": "Interleukin-1 receptor-associated kinase 1 (IRAK1, Homo sapiens, UniProt P51617)", "note": "Lines come from different studies, so protocols differ."}
{"Structure (SMILES)": "COc1cc(Nc2ncc(F)c(Nc3ccc4c(n3)NC(=O)C(C)(C)O4)n2)cc(OC)c1OC", "assay": "binding", "conditions": "10 µM", "measurement": "inhibition", "value": "100%"}
{"Structure (SMILES)": "O=c1[nH]c2ccccc2n1C1CCN(Cc2ccc(-c3[nH]c4cc5ncnc5cc4nc3-c3ccccc3)cc2)CC1", "assay": "cell-free assay", "conditions": "0.5 µM", "measurement": "remaining signal", "value": "109%"}
{"Structure (SMILES)": "Nc1ncc(-c2nc(N3CCOCC3)nc(N3CCOCC3)n2)c(C(F)F)n1", "assay": "binding, competition with immobilised ligand", "conditions": "10 µM", "measurement": "remaining binding", "value": "50%"}
{"Structure (SMILES)": "COc1ncccc1-c1cnn2ccc(N3CCN(C(=O)OC(C)C)CC3)nc12", "assay": "binding, competition with immobilised ligand", "conditions": "1 µM", "measurement": "remaining binding", "value": "80%"}
{"Structure (SMILES)": "Cn1cc(-c2cc(F)cc(N3CCn4c(cc5c4CCCC5)C3=O)c2CO)cc(Nc2ccc(N3CCN(C4COC4)CC3)cn2)c1=O", "assay": "enzyme activity, inhibitor", "conditions": "0.1 µM", "measurement": "inhibition", "value": "2%"}
{"Structure (SMILES)": "C#Cc1n[nH]c2c(-c3cn([C@@H](C)c4ccccc4)c(=O)[nH]c3=O)cc(F)cc12", "assay": "enzyme activity, inhibitor", "conditions": "0.1 µM", "measurement": "inhibition", "value": "-7%"}
{"Structure (SMILES)": "Cn1cncc1[C@](O)(COc1ccc(C#N)cc1-c1ccc(OC(F)(F)F)cc1)c1ccc(C#N)cc1", "assay": "cell-free assay, competition with immobilised ligand", "conditions": "1 µM", "measurement": "remaining binding", "value": "83%"}
{"Structure (SMILES)": "CC(C)(C)c1cc(C=C(C#N)C#N)cc(Br)c1O", "assay": "enzyme activity, inhibitor", "conditions": "0.5 µM", "measurement": "remaining activity", "value": "105%"}
{"Structure (SMILES)": "Cn1cc(-c2cccc(N3CCc4c(sc5c4CC(C)(C)C5)C3=O)c2CO)cc(Nc2ccncn2)c1=O", "assay": "enzyme activity, inhibitor", "conditions": "1 µM", "measurement": "inhibition", "value": "-4%"}
{"Structure (SMILES)": "C#Cc1n[nH]c2c(-c3cn(C(C)c4ccccn4)c(=O)[nH]c3=O)cc(F)cc12 (stereo not drawn)", "assay": "enzyme activity, inhibitor", "conditions": "1 µM", "measurement": "inhibition", "value": "11.6%"}
{"Structure (SMILES)": "N#CC1(c2ccccn2)CCN(Cc2cc(C(=O)O)c(=O)n3ccccc23)CC1", "assay": "cell-free assay, competition with immobilised ligand", "conditions": "1 µM", "measurement": "remaining binding", "value": "77%"}
{"Structure (SMILES)": "Cc1nn(C)cc1-c1nc2c(N3CCN(Cc4ccc(Cl)cc4)CC3)c(Cl)cnc2[nH]1", "assay": "binding, competition with immobilised ligand", "conditions": "1 µM", "measurement": "remaining binding", "value": "56%"}
